In PMC7810150 (Journal of medicinal chemistry, 2020):
Like-named read-outs stand apart in the source and are kept apart here. Marks after values point to notes of the source that are not given here.

Experiments:
[1] = estimated from literature data, cited from earlier work
[2] = test system: TC32 Ewing sarcoma cells; assay: 72 h growth inhibition; assay type: cell-based
[3] = test system: EWS-FLI1 mRNA; assay: Target gene mRNA expression by qRT-PCR in TC32 cells; assay type: cell-based; conditions: 6 h incubation
Outline: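 TC32 cells, 300,000/well, were DPBS-washed at ~75% confluence (48–72 h). They were exposed 6 h to test compound at 0, 30, 100, 300 nM or mithramycin at 0, 10, 30, 100 nM. After trypsin collection, RNA was isolated and reverse-transcribed. mRNA was quantified by qRT-PCR relative to GAPDH (ΔΔCt). SEM is from at least two biological replicates.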

[4] = test system: Sp1, VEGFA and BCL-2 mRNA; assay: Target gene mRNA expression by qRT-PCR in PC3 cells; assay type: cell-based; conditions: 6 h treatment
Outline: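 PC3 cells, 300,000/well, were washed with DPBS at ~75% confluence (48–72 h). They were treated 6 h with test compound at 0, 100, 300, 1000 nM or mithramycin at 0, 30, 100, 300 nM. Cells were harvested by trypsin; RNA was isolated and cDNA made. qRT-PCR expression was calculated relative to GAPDH (ΔΔCt). Error bars are SEM of at least two biological replicates.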

[5] = test system: TC32 tumors; assay: TC32 cell line xenograft efficacy in nu/nu mice; assay type: in vivo; conditions: for effect on survival (and tumor volume) / median survival: q3dx8 IV, MTMox32E […] mg/kg, MTM 1 mg/kg; for median survival: vehicle 22 days
Outline: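 TC32 cells in 1:1 RPMI (no FBS)/Matrigel, 1.0 × 10^6 cells per 100 μL, injected subcutaneously into the flank of female athymic nu/nu mice. Mice with tumors of at least 50 mm3 (14–28 days post implantation) were randomized. Dosing was IV bolus in 5% Kolliphor EL/2% DMSO/93% saline. Tumor volume was measured every 3 days, with euthanasia at 20 mm tumor length. Tumor volume was compared at day 16 by one-way ANOVA; survival by log-rank (Holm-Sidak).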

[6] = test system: EWS-FLI1 and Sp1 mRNA; assay: TC32 xenograft tumor tissue mRNA analysis; assay type: in vivo, mice; conditions: tumors collected 6 h after the sixth dose, n = 3/group
Outline: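 Three mice per group were taken from the q3dx8 IV xenograft study. Tumors were resected 6 h after the 6th dose, rinsed in sterile PBS, snap-frozen in liquid nitrogen and stored at −80 °C. Tissue was cut semifrozen and ground under liquid nitrogen. Total RNA was extracted in RLT lysis buffer with a silica-column kit.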

[7] = biological target: EWS-FLI1 (Homo sapiens, UniProt Q01543+Q01844); conditions: 10 μM, 6 h incubation, TC32 cells; DMSO control 48.9 °C
[8] = test system: EWS-FLI1 and NR0B1 protein; conditions: TC32 cells, 24 h, 10, 30 and 300 nM
[9] = test system: EWS-FLI1 transcriptional activity (NR0B1 promoter); assay: Luciferase reporter assay, NR0B1 promoter, in TC32 cells; assay type: cell-based; conditions: read-out: EC50, NR0B1-mediated luciferase expression; 12 h incubation
[10] = test system: TC32 Ewing sarcoma cells; conditions: 72 h; cited from earlier work
[11] = test system: PC3 prostate cells; conditions: read-out: PC3 GI50, 72 h; cited from earlier work
[12] = test system: EWS-FLI1 transcriptional activity (NR0B1 promoter); conditions: read-out: EC50 in a similar reporter cell line; cited from earlier work
[13] = test system: CMV promoter; conditions: cited from earlier work

CO[C@@H]([C@@H]1Cc2cc3cc(O[C@H]4C[C@@H](O[C@H]5C[C@@H](O)[C@H](O)[C@@H](C)O5)[C@H](O)[C@@H](C)O4)c(C)c(O)c3c(O)c2C(=O)[C@H]1O[C@H]1C[C@@H](O[C@H]2C[C@@H](O[C@H]3C[C@](C)(O)[C@H](O)[C@@H](C)O3)[C@@H](O)[C@@H](C)O2)[C@H](O)[C@@H](C)O1)[C@@H](O)C(C)=O [MTM SK]
clearance (CL) ([1]; IV, 18 mg/kg): 43.17 mL/min/kg
dose-normalized systemic exposure (AUC/D) ([1]; IV, 18 mg/kg): 386 kg·ng·h/mL/mg
volume of distribution (Vd) ([1]; IV, 18 mg/kg): 0.857 L/kg

(E)-3-(2′-{2-[(Methyl l-Phenylalanyl-l-tryptophanate)amino]-2-oxoethoxy}imino) MTM [MTMox32E]
TC32 GI50 [2]: 79 nM
EWS-FLI1 mRNA levels [3]: decreased EWS-FL1 mRNA levels in a concentration-dependent manner
Sp1, VEGFA and BCL-2 mRNA [4]: minimally affected Sp1, VEGFA, and BCL-2
effect on survival (and tumor volume) [5]: significant in comparison to control (p = 0.0001) and MTM (p = 0.0385)
median survival [5]: 38 days
effect on survival ([5]; qMWFx2, 14 mg/kg): statistically significant improvement in survival over vehicle control group
EWS-FLI1 and Sp1 mRNA levels in tumor [6]: reduced mRNA levels of both EWS-FLI1 (p = 0.002) and Sp1 (p = 0.04)
Tagg of EWS-FLI1 [7]: 51.7 °C
EWS-FLI1 protein levels [8]: did not affect the protein levels of EWS-FLI1
NR0B1 protein expression [8]: greatly diminished the expression of NR0B1

CO[C@@H]([C@@H]1Cc2cc3cc(O[C@H]4CC(O[C@H]5CC(O)[C@H](O)C(C)O5)[C@H](O)C(C)O4)c(C)c(O)c3c(O)c2C(=O)[C@H]1O[C@H]1CC(O[C@H]2CC(O[C@H]3CC(O)[C@H](O)C(C)O3)[C@@H](O)C(C)O2)[C@H](O)C(C)O1)[C@@H](O)C(C)=O (some centres unmarked) [EC-8042]
clearance (CL/F) ([1]; IP, 24 mg/kg, CL/F): 7197^b mL/h/kg
dose-normalized systemic exposure (AUC/D) ([1]; IP, 24 mg/kg): 202 kg·ng·h/mL/mg
volume of distribution (Vd) ([1]; IP, 24 mg/kg): 11.259 L/kg

mithramycin A [MTM]
EC50 [9]: 68 nM
EWS-FLI1 mRNA levels [3]: decreased EWS-FL1 mRNA levels in a concentration-dependent manner
Sp1, VEGFA and BCL-2 mRNA [4]: minimally affected Sp1, VEGFA, and BCL-2
effect on survival (and tumor volume) [5]: not statistically different than the control group
median survival [5]: 31 days
EWS-FLI1 and Sp1 mRNA levels in tumor [6]: reduced Sp1 mRNA levels (p = 0.003), but not EWS-FLI1
TC32 GI50 [10]: 32 nM
GI50 [11]: 83 nM
EC50 [12]: 5 to 100 nM
effect on cells expressing luciferase under the control of a CMV promoter [13]: had no effect
